Data published in ChEMBL document CHEMBL1641452, “Synthesis and in vitro anti-hepatitis B virus activity of six-membered azanucleoside analogues” (Bioorg Med Chem, 2011).
In brackets after ≈: the same amount, converted by molar mass.

What was measured:
[1] = Cytotoxicity against human HepG2(2.2.15) cells; assay type: cell-based; conditions: read-out: TC50 (the source's name)
Hepatitis B virus = experiment: Antiviral activity against Hepatitis B virus infected in human HepG2.2.15 cells assessed as inhibition of viral DNA replication by semi-quantitative EIA; assay type: functional, organism-based; conditions: HepG2 2.2.15
In short: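 HepG2 2.2.15 cells, derived from hepatoblastoma HepG2 and stably transfected with HBV, were seeded in flat-bottomed tissue culture wells. They received eight consecutive daily doses of compound in RPMI1640 with 2% fetal bovine serum, with lamivudine as the positive control. HBV nucleic acids and proteins were analysed at the end of treatment (day 8).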

[2] = Selectivity index, ratio of TC50 for human HepG2(2.2.15) cells to IC50 for Hepatitis B virus; assay type: toxicity; conditions: read-out: Selectivity Index

Compound | CC50 [1] | IC50 (Hepatitis B virus) | selectivity ratio [2]
Cc1cn([C@@H]2[C@@H](O)[C@H](O)C(O)CN2C(=O)OC(C)(C)C)c(=O)[nH]c1=O (single isomer, unassigned) | > 1000 µg/mL | – | –
Cc1cn([C@@H]2[C@H](O)[C@H](O)C(O)CN2C(=O)OC(C)(C)C)c(=O)[nH]c1=O (single isomer, unassigned) | 430 µg/mL (≈ 1200 µM) | 93 µg/mL (≈ 260 µM) | 4.6
CC(C)(C)OC(=O)N1C[C@@H](O)[C@@H](O)[C@H](O)[C@@H]1n1cnc2c(N)ncnc21 | 1000 µg/mL (≈ 2730 µM) | – | –
CC(C)(C)OC(=O)N1CC(O)[C@@H](O)[C@H](O)[C@H]1n1cnc2c(N)ncnc21 (single isomer, unassigned) | > 1000 µg/mL | – | –
CC(C)(C)OC(=O)N1C[C@H](O)[C@@H](O)[C@@H](O)[C@@H]1n1cc(F)c(=O)[nH]c1=O | 29 µg/mL (≈ 80.3 µM) | – | –
Nc1ccn([C@@H]2CS[C@H](CO)O2)c(=O)n1 [LAMIVUDINE] | 1000 µg/mL (≈ 4360 µM) | 4.51 µg/mL (≈ 19.7 µM) | 222
CC(C)(C)OC(=O)N1CC(O)[C@@H](O)[C@H](O)[C@H]1n1ccc(=O)[nH]c1=O (single isomer, unassigned) | > 1000 µg/mL | – | –
CC(C)(C)OC(=O)N1C[C@@H](O)[C@@H](O)[C@H](O)[C@H]1n1cc(F)c(=O)[nH]c1=O | 37 µg/mL (≈ 103 µM) | 2.74 µg/mL (≈ 7.58 µM) | 13.5
Cc1cn([C@H]2[C@@H](O)[C@H](O)[C@@H](O)CN2C(=O)OC(C)(C)C)c(=O)[nH]c1=O | 1000 µg/mL (≈ 2800 µM) | – | –
CC(C)(C)OC(=O)N1CC(O)[C@@H](O)[C@H](O)[C@H]1n1cc(F)c(=O)[nH]c1=O (single isomer, unassigned) | 192 µg/mL (≈ 533 µM) | – | –
CC(C)(C)OC(=O)N1C[C@@H](O)[C@@H](O)[C@H](O)[C@H]1n1cnc2c(N)ncnc21 | 1000 µg/mL (≈ 2730 µM) | 247 µg/mL (≈ 675 µM) | 4
Cc1cn([C@@H]2[C@@H](O)[C@H](O)[C@@H](O)CN2C(=O)OC(C)(C)C)c(=O)[nH]c1=O | 1000 µg/mL (≈ 2800 µM) | – | –
CC(C)(C)OC(=O)N1CC(O)[C@@H](O)[C@H](O)[C@H]1n1ccc(N)nc1=O (single isomer, unassigned) | > 1000 µg/mL | – | –
Cc1cn([C@H]2[C@H](O)[C@H](O)C(O)CN2C(=O)OC(C)(C)C)c(=O)[nH]c1=O (single isomer, unassigned) | 577 µg/mL (≈ 1620 µM) | 33 µg/mL (≈ 92.4 µM) | 17.5
CC(C)(C)OC(=O)N1CC(O)[C@@H](O)[C@@H](O)[C@@H]1n1cnc2c(N)ncnc21 (single isomer, unassigned) | 693 µg/mL (≈ 1890 µM) | 281 µg/mL (≈ 767 µM) | 3.6
CC(C)(C)OC(=O)N1C[C@@H](O)C(O)C(O)C1n1cnc2c(N)ncnc21 (single isomer, unassigned) | 1000 µg/mL (≈ 2730 µM) | 316 µg/mL (≈ 862 µM) | 3.2
